Test results published in ChEMBL document CHEMBL3232844, “Synthesis and structure activity relationships of schweinfurthin indoles” (2014).

Key:
Format in all cases: functional
HOP-62 = test: Cytotoxicity against human HOP62 cells; details: for CC50: read-out: pLC50 (the source's name) (converted); for TGI: read-out: pTGI (converted)
In short: (§1)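 Tested in a 60-cell-line human tumor panel screen; the read-out is growth inhibition, reported as GI50 for each cell line.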

PC-3 = test: Cytotoxicity against human PC3 cells; details: for TGI: read-out: pTGI (converted); in short: as §1
HOP-92 = test: Cytotoxicity against human HOP92 cells; details: for CC50: read-out: pLC50 (the source's name) (converted); for TGI: read-out: pTGI (converted); in short: as §1
SK-MEL-28 = test: Cytotoxicity against human SK-MEL-28 cells; details: for CC50: read-out: pLC50 (the source's name) (converted); for TGI: read-out: pTGI (converted); in short: as §1
[1] = Cytotoxicity against human Hs578T cells; details: Hs-578T; for TGI: read-out: pTGI (converted); in short: as §1
SW-620 = test: Cytotoxicity against human SW620 cells; details: for CC50: read-out: pLC50 (the source's name) (converted); for TGI: read-out: pTGI (converted)
In short: (§2)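 Cell line run as part of the 60-cell-line screening panel; growth inhibition was reported as a GI50 for each line.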

SK-MEL-5 = test: Cytotoxicity against human SK-MEL-5 cells; details: for CC50: read-out: pLC50 (the source's name) (converted); for TGI: read-out: pTGI (converted); in short: as §1
RPMI-8226 = test: Cytotoxicity against human RPMI8226 cells; details: for CC50: read-out: pLC50 (the source's name) (converted); for TGI: read-out: pTGI (converted); in short: as §1
SR = test: Cytotoxicity against human SR cells; details: for CC50: read-out: pLC50 (the source's name) (converted); for TGI: read-out: pTGI (converted); in short: as §2
CCRF-CEM = test: Cytotoxicity against human CCRF-CEM cells; details: for CC50: read-out: pLC50 (the source's name) (converted); for TGI: read-out: pTGI (converted)
MDA-MB-468 = test: Cytotoxicity against human MDA-MB-468 cells; details: for TGI: read-out: pTGI (converted); in short: as §1
COLO 205 = test: Cytotoxicity against human COLO205 cells; details: for CC50: read-out: pLC50 (the source's name) (converted); for TGI: read-out: pTGI (converted); in short: as §1
[2] = Cytotoxicity against human UACC62 cells; details: for GI50: UACC-62; for CC50: UACC-62, read-out: pLC50 (the source's name) (converted); for TGI: UACC-62, read-out: pTGI (converted); in short: as §2
NCI-H522 = test: Cytotoxicity against human NCI-H522 cells; details: for CC50: read-out: pLC50 (the source's name) (converted); for TGI: read-out: pTGI (converted); in short: as §1
Malme-3M = test: Cytotoxicity against human MALME-3M cells; details: for CC50: read-out: pLC50 (the source's name) (converted); for TGI: read-out: pTGI (converted); in short: as §1
SNB-19 = test: Cytotoxicity against human SNB19 cells; details: for CC50: read-out: pLC50 (the source's name) (converted); for TGI: read-out: pTGI (converted); in short: as §1
NCI-H322M = test: Cytotoxicity against human NCI-H322M cells; details: for CC50: read-out: pLC50 (the source's name) (converted); for TGI: read-out: pTGI (converted); in short: as §1

COc1cc(/C=C/c2cc(O)c3cc(CC=C(C)C)[nH]c3c2)cc2c1O[C@]1(C)CC[C@@H](O)C(C)(C)[C@H]1C2
GI50 (HOP-62): 0.832 µM | CC50 (HOP-62): > 100 µM | TGI (HOP-62): 46.8 µM | GI50 (PC-3): 1.02 µM | LC50 (PC-3): > 100 µM | TGI (PC-3): > 100 µM | GI50 (HOP-92): 1.38 µM | CC50 (HOP-92): > 100 µM | TGI (HOP-92): 42.7 µM | GI50 (SK-MEL-28): 4.68 µM | CC50 (SK-MEL-28): 91.2 µM | TGI (SK-MEL-28): 50.1 µM | GI50 [1]: 0.309 µM | LC50 [1]: > 100 µM | TGI [1]: > 100 µM | GI50 (SW-620): 2.04 µM | CC50 (SW-620): 39.8 µM | TGI (SW-620): 8.32 µM | GI50 (SK-MEL-5): 1.41 µM | CC50 (SK-MEL-5): 7.24 µM | TGI (SK-MEL-5): 3.16 µM | GI50 (RPMI-8226): 0.282 µM | CC50 (RPMI-8226): > 100 µM | TGI (RPMI-8226): 32.4 µM | GI50 (SR): 0.759 µM | CC50 (SR): > 100 µM | TGI (SR): > 100 µM | GI50 (CCRF-CEM): 0.741 µM | CC50 (CCRF-CEM): > 100 µM | TGI (CCRF-CEM): > 100 µM | GI50 (MDA-MB-468): 3.02 µM | LC50 (MDA-MB-468): > 100 µM | TGI (MDA-MB-468): 26.9 µM | GI50 (COLO 205): 2.75 µM | CC50 (COLO 205): 22.4 µM | TGI (COLO 205): 8.32 µM | GI50 [2]: 0.955 µM | CC50 [2]: > 100 µM | TGI [2]: 7.59 µM | GI50 (NCI-H522): 4.9 µM | CC50 (NCI-H522): > 100 µM | TGI (NCI-H522): 43.7 µM | GI50 (Malme-3M): 4.9 µM | CC50 (Malme-3M): > 100 µM | TGI (Malme-3M): > 100 µM | GI50 (SNB-19): 2.63 µM | CC50 (SNB-19): > 100 µM | TGI (SNB-19): > 100 µM | GI50 (NCI-H322M): 32.4 µM | CC50 (NCI-H322M): > 100 µM | TGI (NCI-H322M): > 100 µM

COc1cc(/C=C/c2cc(O)c3ccn(C)c3c2)cc2c1O[C@]1(C)CC[C@@H](O)C(C)(C)[C@H]1C2
GI50 (HOP-62): 0.407 µM | CC50 (HOP-62): > 100 µM | TGI (HOP-62): 5.01 µM | GI50 (PC-3): 0.575 µM | LC50 (PC-3): > 100 µM | TGI (PC-3): 67.6 µM | GI50 (HOP-92): 0.525 µM | CC50 (HOP-92): > 100 µM | TGI (HOP-92): 5.62 µM | GI50 (SK-MEL-28): 0.832 µM | CC50 (SK-MEL-28): > 100 µM | TGI (SK-MEL-28): 16.2 µM | GI50 [1]: 0.141 µM | LC50 [1]: > 100 µM | TGI [1]: 20.4 µM | GI50 (SW-620): 1.02 µM | CC50 (SW-620): > 100 µM | TGI (SW-620): 3.24 µM | GI50 (SK-MEL-5): 1.15 µM | CC50 (SK-MEL-5): 5.25 µM | TGI (SK-MEL-5): 2.45 µM | GI50 (RPMI-8226): 0.0708 µM | CC50 (RPMI-8226): > 100 µM | TGI (RPMI-8226): 1.62 µM | GI50 (SR): 0.468 µM | CC50 (SR): > 100 µM | TGI (SR): > 100 µM | GI50 (CCRF-CEM): 0.38 µM | CC50 (CCRF-CEM): > 100 µM | TGI (CCRF-CEM): > 100 µM | GI50 (MDA-MB-468): 1.02 µM | LC50 (MDA-MB-468): > 100 µM | TGI (MDA-MB-468): 14.1 µM | GI50 (COLO 205): 1.66 µM | CC50 (COLO 205): 7.08 µM | TGI (COLO 205): 3.47 µM | GI50 [2]: 0.316 µM | CC50 [2]: 77.6 µM | TGI [2]: 2.09 µM | GI50 (NCI-H522): 1.45 µM | CC50 (NCI-H522): > 100 µM | TGI (NCI-H522): 4.37 µM | GI50 (Malme-3M): 0.309 µM | CC50 (Malme-3M): > 100 µM | TGI (Malme-3M): 49 µM | GI50 (SNB-19): 1.45 µM | CC50 (SNB-19): > 100 µM | TGI (SNB-19): > 100 µM | GI50 (NCI-H322M): 12.9 µM | CC50 (NCI-H322M): > 100 µM | TGI (NCI-H322M): > 100 µM
